In PubChem BioAssay one finds growth inhibition data, which are given here for 17 compounds.

Unmarked numbers belong to inactive results.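 The calls were made as follows: active = growth inhibition above 25% in both replicates, a cutoff set 3 SD above the mean; inconclusive = above 25% in only one replicate; inactive = the rest.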

This test is described as follows: OD615 S. cerevisiae growth inhibition, permissive medium, pilot counter-assay, permissive growth control for S. cerevisiae lifespan shortening project (AID 705). The following applies: OD615, 24 h, at 10 µM, stronger effect = higher value. The method in brief:
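assay system = Saccharomyces cerevisiae strain carrying genetically modified DeaD replicative-lifespan system | technique = absorbance (optical density) at 615 nm | buffer or medium = permissive raffinose/galactose medium | timing = cells pre-grown 4 h, then 24 h compound exposure, 30 °C humidified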
On to `CCCCOC(=O)c1ccc(NC(=O)CSCc2n[nH]c(=O)[nH]2)cc1`, for which the growth inhibition is -1.44%. As for `CCNc1nc(NCC)nc(-n2nc(C)cc2C)n1`, the figure is 4.27%; as for `CCOC(=O)c1cc(NC(=O)NCc2ccco2)c(C)nc1C`, -7.98%. As for `COc1cc2c(=O)n(Cc3ccccc3)c(=O)n(CC(=O)NCC3CCCO3)c2cc1OC` (configuration not stated), the figure is -2.89%; as for `CCC(CO)N=CC1=C(O)CC(C)(C)CC1=O` (configuration not stated), 3.97%; as for `COC(=O)CCSCC(=O)Nc1nnc(C)s1`, 3.46%.

On to `COc1cc(OC)nc(NC(=O)C(C)C)n1`, for which the growth inhibition is -1.12%.

Take `CC(NC(=O)c1ccco1)C(c1cccs1)N1CCOCC1` (configuration not stated): the growth inhibition is -6.95%. In the case of `CCn1ccnc1C(O)c1cccc(OC)c1OC` (configuration not stated) it was -8.24%.

With `Cc1cc(C)nc(SCC(=O)Oc2ccc3oc(=O)cc(C)c3c2)n1`, the growth inhibition was -15.6%. For `CCCCCn1c(N(C)Cc2ccccc2)nc2c1c(=O)[nH]c(=O)n2C`, the growth inhibition is -4.46%.

As for `Cc1cc(C)cc(-n2cc3c(=O)n(C)c(=O)n(C)c3c2)c1`, the growth inhibition is -6.43%. Turning to `O=C(C1CC(=O)N(C2CCCC2)C1)N1CCN(c2ccc(F)cc2)CC1` (configuration not stated), the growth inhibition is -1.42%. With `COC(=O)C1=CN(C)C=C(C(=O)OC)C1c1ccsc1`, the growth inhibition is -5%. With `CCCC(=O)c1c(NC)cc(C)oc1=O`, the growth inhibition is -7.03%. As for `CCOc1cccc(C2c3c(oc4ccccc4c3=O)C(=O)N2c2ccccn2)c1` (configuration not stated), the growth inhibition was -1.86%. Turning to `CN(C)CCNC(=O)c1ccc2c(c1)N(Cc1ccc(F)cc1)CCS2`, the growth inhibition is -2.46%.
